HCV NS3 hel inh = HCV NS3 helicase inhibition | NS3 helicase DNA unwinding, Cy5 molecular beacon fluorescence | inhibition, % at 10.9 µM | hit rate 0.56% among 290,000 | AID 1800;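 active means inhibition above the mean of all tested compounds plus 3 SD, set per campaign, cut at about 35% in these data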;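 further: 0% = DMSO wells and 100% = thioflavine S control wells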
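Control set: DMSO versus 110 µM thioflavine S; Material: NS3 helicase fragment of HCV; Measured by: Cy5 fluorescence at 0 and 60 min, beacon hairpin quenching; Read-out basis: percent inhibition from t60/t0 fluorescence ratio; Times: reaction time 60 min, 25 °C; Repeats: single replicate; Compound dosing: single dose, 10.9 µM nominal final, DMSO 0.8% final.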
core dimer inh = blocks dimerization of HCV core protein | TR-FRET GST/Flag-core106 dimerization, 1536-well | inhibition, % at 5 µM | hit rate 0.33% among 300,000 | AID 1899;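 active means inhibition above the mean of all tested compounds plus 3 SD, set per screening campaign, cut at about 45% in these data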
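Material: GST/Flag-tagged HCV core106 proteins. Incubation: 4 h, 22.5 °C incubation. Read-out basis: inhibition (%) from 671 over 617 nm ratio. Measured by: TR-FRET, excitation 340 nm, emission 617 and 671 nm.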
EBNA-1 inh = blocks EBNA-1 binding to DNA; EBNA-1 DNA binding, fluorescence polarization; inhibition, % at 14.8 µM; hit rate 0.34% among 300,000; in the data active means inhibition above about 28%
EBV gp42 block = EBV gp42 inhibition; Q1HVG2; hit rate 0.42% among 220,000; Fluorescence polarization binding assay, mP read-out; inhibition, % (tested at 21.74 µM); in the data active means inhibition above about 50%
ZTA counter = counter-screen for EBNA-1 inhibitors: inhibitors of Epstein-Barr virus ZTA; ZTA-DNA binding, fluorescence polarization; inhibition, % at 11 µM; hit rate 0.15% among 320,000; AID 2234; in the data active means inhibition above about 33%
Target sequence (P03206 whole entry, looked up): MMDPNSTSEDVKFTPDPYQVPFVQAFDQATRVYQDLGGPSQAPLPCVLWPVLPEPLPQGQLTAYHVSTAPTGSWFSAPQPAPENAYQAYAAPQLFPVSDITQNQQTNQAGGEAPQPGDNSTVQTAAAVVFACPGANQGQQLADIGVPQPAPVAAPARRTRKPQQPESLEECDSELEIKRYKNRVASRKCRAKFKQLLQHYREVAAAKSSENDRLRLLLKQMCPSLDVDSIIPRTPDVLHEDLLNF
GPR7 antag = blocks human GPR7 receptor signaling. AID 1861. inhibition, % at 4.4 µM. GPR7-expressing cells, fluorescence antagonist assay. hit rate 1.1% among 290,000. P48145; in the data active means inhibition above about 16%, passing the limit was not always enough;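 further: cells stimulated with the agonist NPW; 0% = agonist with vehicle and 100% = vehicle without agonist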
Target sequence (P48145 whole entry, looked up): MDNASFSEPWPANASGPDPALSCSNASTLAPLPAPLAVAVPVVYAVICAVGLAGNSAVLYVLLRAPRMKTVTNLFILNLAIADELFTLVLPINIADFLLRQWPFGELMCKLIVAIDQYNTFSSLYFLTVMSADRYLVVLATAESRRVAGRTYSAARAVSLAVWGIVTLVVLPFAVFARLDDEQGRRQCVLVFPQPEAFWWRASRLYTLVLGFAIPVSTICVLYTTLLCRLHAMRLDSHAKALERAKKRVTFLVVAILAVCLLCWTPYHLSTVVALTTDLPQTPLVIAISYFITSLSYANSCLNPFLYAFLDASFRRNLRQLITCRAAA
* marks the source's active call; other numbers are inactive results; · = no result shown. Only some compounds are listed: those with a hit (about 2.3% of all), similar ones and a draw of the others.

SMILES	HCV NS3 hel inh	core dimer inh	EBNA-1 inh	EBV gp42 block	ZTA counter	GPR7 antag
CC(C)(C)C(=O)C1=C(O)C(=O)N(Cc2ccccc2)C1c1ccccc1F (centres undefined)	31	7	-5	·	-4	-14
COc1ccc(NC(=O)CCl)cn1	-9	-4	5	71*	2	-19
CSc1ccc2c(c1)C(N1CCN(C)CC1)Cc1ccccc1S2 (centres undefined)	-71	-15	-6	-10	8	35*
Cc1cccc(C(C(=O)NC2CCCCC2)N(C(=O)c2csnn2)C2CC2)c1 (centres undefined)	24	1	2	·	-4	-6
CC(=O)Nc1ccc(S(=O)(=O)/N=C2/NC(=O)/C(=C\c3ccco3)S2)cc1	16	-3	2	5	-8	0
CCn1c(SCC(=O)Nc2ccc3c(c2)c2ccccc2n3CC)nnc1-c1ccco1	24	65*	1	-5	-6	12
COc1ccc(-c2cc(=O)oc3cc(OCC(=O)N4C[C@H]5C[C@@H](C4)c4cccc(=O)n4C5)ccc23)cc1	-12	0	2	·	-1	0
Cc1ccc(Nc2nc3ccccc3n3nnnc23)cc1	7	0	34*	9	-2	-4
COc1ccc(N=C2O/C(=C/c3sc(=S)n(CC4CCCO4)c3O)N=C2C#N)cc1 (centres undefined)	10	1	-11	-10	-6	-7
O=C(c1ccc(NS(=O)(=O)c2ccc(F)cc2)cc1)N1CCCCC1	·	2	-3	·	-16	·
Cc1ccc(S(=O)(=O)c2cn(CC(=O)Nc3ccccc3)c3ccc(F)cc3c2=O)cc1	-12	11	-11	3	0	-17
CC(Oc1ccc(F)cc1)C(=O)Nc1ccccc1C(=O)N1CCCCC1 (centres undefined)	·	·	·	·	-27	·
COC/C=C/C1=CC2=CC(=O)C(C)(OC(=O)c3ccco3)C(=O)C2=CO1 (centres undefined)	·	51*	13	8	29	·
CN(C)c1cc(Nc2ccc(O)cc2)c([N+](=O)[O-])c2nonc12	2	0	-2	1	-15	-22
Cc1ccc(NCc2nnc(SCC(=O)Nc3cc(C)on3)n2C)cc1	0	-5	4	-6	2	4
CCCC(c1nnnn1C(C)(C)CC)N1CCN(C2CCCC2)CC1 (centres undefined)	8	0	-1	-11	2	18*
O=C1CC(N2CCN(c3nc4ccccc4s3)CC2)C(=O)N1Cc1cccs1 (centres undefined)	6	10	7	7	9	20*
CCOC(=O)c1c(C)[nH]c(C(=O)Nc2cc(OCC)c(N3CCOCC3)cc2OCC)c1C	·	·	·	·	-10	·
N#Cc1c(N)sc(=S)c2c1CCN(Cc1ccccc1)C2	·	57*	-8	84*	-5	·
Cc1cccc(NC(=S)NN2CCOCC2)c1C	2	0	0	-3	0	9
Nc1nc(-c2ccccc2)cc(N2CCCCC2)n1	-15	0	6	-24	-2	14*
O=c1oc(-c2ccccc2[N+](=O)[O-])nc2ccccc12	15	3	2	-15	2	1
CC(=O)NCCc1nc2cc(NS(=O)(=O)c3ccccc3)ccc2n1C	1	1	-7	·	-7	-3
COc1ccc(N2CCN(C(c3cccc(OC)c3OC)c3nnnn3C3CCCC3)CC2)cc1 (centres undefined)	-7	9	-15	-20	2	21*
CC(=O)Nc1ccccc1OCC(=O)c1cc(C)n(Cc2cccs2)c1C	-1	5	3	0	17	25*
SMILES	HCV NS3 hel inh	core dimer inh	EBNA-1 inh	EBV gp42 block	ZTA counter	GPR7 antag
COc1ccc(S(=O)(=O)N(Cc2ccccc2)c2ccccc2C(=O)O)cc1	-13	7	-5	·	5	6
CCC(Sc1ccccn1)C(=O)Nc1cccc([N+](=O)[O-])c1 (centres undefined)	-1	2	0	2	-5	-2
COc1ccccc1N1C(=O)C2C(C(=O)c3ccccc3)=NN(c3ccc(C)cc3)C2C1=O (centres undefined)	3	14	-17	119*	-4	1
CCOC(=O)C1(CC2CC2)CCN(C(=O)c2cc(OC)nc3ccccc23)CC1	-7	8	29*	-17	34*	-2
COc1ccccc1OCCC(=O)Nc1nc(C)cs1	-2	-1	-7	-1	-5	-12
CCCCN(C(=O)c1ccc(-c2ccc(Cl)cc2)o1)c1c(N)n(CCCC)c(=O)[nH]c1=O	·	·	·	·	1	·
O=S(=O)(c1cc(-c2nc3ccccc3s2)ccc1Cl)N1CCOCC1	14	·	·	-19	·	23*
COc1ccccc1CNC(=O)c1ccc(NC2=NC3CS(=O)(=O)CC3S2)cc1 (centres undefined)	1	-11	-2	·	-11	-3
O=C(C(Cc1ccccc1)n1cccc1)N1CCCCC1 (centres undefined)	-3	1	-3	0	22	-3
CC(=O)Nc1ccc(S(=O)(=O)N2CCN=C2SCc2ccc([N+](=O)[O-])cc2)cc1	-17	4	0	·	-7	11
N#Cc1c(N2CCCC2)ccc(Br)c1Cl	12	-8	2	-16	-3	17*
FC(F)(F)c1cc(C(F)(F)F)c2ccc(N3CCN(c4ccc(Cl)cc4)CC3)nc2n1	-1	0	-6	-18	-26	-7
CC(=O)Nc1ccc(NC(=O)Cc2ccc(S(=O)(=O)N3CCCCC3)s2)cc1	13	60*	-7	5	-21	6
COc1ccc(C2=NN(c3nc(-c4ccccc4)c(CC(=O)O)s3)C(c3ccco3)C2)cc1 (centres undefined)	30	87*	40*	-21	-6	4
O=C(O)CCCCC1CCSS1 (centres undefined)	21	23	10	102*	-3	-4
COc1ccccc1N1CCN(CC(=O)Nc2c(C)n[nH]c2C)CC1	-6	-5	2	-6	-21	-6
CCCCc1ccc(C2C(C#N)=C(N)SC(N)=C2C#N)s1	30	59*	-10	-69	-11	6
Cc1ccccc1CSc1nnc(C)c(=O)[nH]1	-5	-5	2	-10	4	17*
O=C(CC1S/C(=N/N=C/c2c[nH]c3ccccc23)NC1=O)Nc1ccccc1 (centres undefined)	13	3	14	-4	13	18*
COc1ccc(S(=O)(=O)N2CCOCC2)cc1NC(=O)c1ccccc1C	6	0	-1	·	-12	-4
CCC(c1nnnn1Cc1cccs1)N1CCN(C2CCCC2)CC1 (centres undefined)	-2	-1	-7	-12	5	20*
COCCCNC(=O)c1ccc2c3c(onc13)-c1ccccc1C2=O	-2	-6	-2	184*	0	-1
Clc1ccc(OCCN2CCN(c3ncnc4sccc34)CC2)cc1	-8	-4	-9	-4	-19	20*
CCCn1c(=C(C#N)C#N)s/c(=C2\C=Cc3ccccc3N2CC)c1=O	1	·	·	53*	·	-2

Screening results from PubChem BioAssay.
